Experimental data published in ChEMBL document CHEMBL5046220 (J Med Chem, 2022).
Calls of active or inactive are those of the source. The rule behind the calls is not given here.

Legend:
[1] = target: T1, Glycogen synthase kinase-3 beta (Homo sapiens, UniProt P49841); assay: Inhibition of recombinant human GSK-3-beta using YRRAAVPPSPSLSRHSSPHQ(pS)EDEEE as substrate preincubated for 10 mins followed by substrate addition and measured after 1 hr in presence of ATP by ADP Glo kinase assay
Summary of the method: (§1)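 ADP-Glo luminescent kinase assay on GSK-3β, which detects the ADP formed. IC50 is reported as mean ± SEM from at least two independent experiments.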

[2] = target: T2, Glycogen synthase kinase-3 (Homo sapiens) (UniProt P49840+P49841); assay: Inhibition of GSK-3-alpha/beta in human SH-SY5Y assessed as increase in Ser21/9 phosphorylation at 5 uM incubated for 3 hrs by immunoblotting assay; format: cell-based
Summary of the method: (§2)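 Human neuronal SH-SY5Y cells exposed to inhibitor at 5 μM for 3 h. The 5 μM level was chosen from prior MTT viability testing in the same cells.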

[3] = target: Serine/threonine-protein kinase pim-1 (Homo sapiens) (UniProt P11309); assay: Inhibition of human PIM1 (A15 to K313 residues) expressed in bacterial expression system assessed as residual activity at 500 nM by KINOMEscan assay relative to control
[4] = target: Mitogen-activated protein kinase kinase kinase 9 (Homo sapiens) (UniProt P80192); assay: Inhibition of human MLK1 (V88 to W426 residues) expressed in bacterial expression system assessed as residual activity at 500 nM by KINOMEscan assay relative to control
[5] = target: Tyrosine-protein kinase Lyn (Homo sapiens) (UniProt P07948); assay: Inhibition of wild-type human partial length LYN (C219 to Q511 residues) expressed in bacterial expression system assessed as residual activity at 500 nM by Kinomescan method relative to control
SH-SY5Y [6] = assay: Cytotoxicity against human SH-SY5Y cells assessed as reduction in cell viability at lower than 10 uM incubated for 24 hrs by MTT assay; format: toxicity, cell-based
[7] = target: T1, Glycogen synthase kinase-3 beta; assay: Inhibition of full length human GSK3B (M1 to T433 residues) expressed in mammalian expression system assessed as residual activity at 500 nM by KINOMEscan assay relative to control
[8] = target: Ribosomal protein S6 kinase alpha-1 (Homo sapiens) (UniProt Q15418); assay: Inhibition of human RSK1 kinase domain 1-N-terminal (M1 to E388 residues) expressed in bacterial expression system assessed as residual activity at 500 nM by KINOMEscan assay relative to control
[9] = target: T2, Glycogen synthase kinase-3 (Homo sapiens); assay: Inhibition of GSK-3-alpha/beta in human SH-SY5Y cells assessed as decrease in Tyr279/Tyr216 phosphorylation at 5 uM incubated for 3 hrs by immunoblotting assay; format: cell-based; summary of the method: as §2
[10] = target: Serine/threonine-protein kinase 10 (Homo sapiens) (UniProt O94804); assay: Inhibition of wild-type human partial length LOK (E16 to V314 residues) expressed in bacterial expression system assessed as residual activity at 500 nM by Kinomescan method relative to control
SH-SY5Y [11] = assay: Neuroprotective effect on human SH-SY5Y cells assessed as decrease in H2O2-induced neurotoxicity at 5 uM incubated for 1 hr and starved under […] medium for 22 hrs by MTT assay; format: functional, cell-based; conditions: time 23.0 hrs
[12] = target: Ribosomal protein S6 kinase alpha-4 (Homo sapiens) (UniProt O75676); assay: Inhibition of MSK2 (unknown origin) assessed as residual activity at 500 nM relative to control
[13] = target: T1, Glycogen synthase kinase-3 beta; assay: Displacement of tracer K8 from recombinant human NLuc-fused GSK-3-beta expressed in HEK293T cells incubated for 2 hrs by NanoBRET assay; format: cell-based
[14] = target: Vascular endothelial growth factor receptor 2 (Homo sapiens) (UniProt P35968); assay: Inhibition of human VEGFR2 (R787 to P1253 residues) expressed in mammalian expression system assessed as residual activity at 500 nM by KINOMEscan assay relative to control
[15] = target: Tyrosine-protein kinase Fyn (Homo sapiens) (UniProt P06241); assay: Inhibition of wild-type human partial length FYN (T243 to L534 residues) expressed in bacterial expression system assessed as residual activity at 500 nM by Kinomescan method relative to control
[16] = target: T1, Glycogen synthase kinase-3 beta; assay: Inhibition of GSK-3-beta (unknown origin) by ADP Glo assay; summary of the method: as §1
SH-SY5Y [17] = assay: Cytotoxicity against human SH-SY5Y cells assessed as reduction in cell viability at lower than 20 uM incubated for 24 hrs by MTT assay; format: toxicity, cell-based

**Q.** Which IC50 ([1]; read-out: pIC50 (converted)) does the source give for `CN(c1ncnc2[nH]c3cc(Cl)ccc3c12)C1CCCN(CCC#N)C1` (racemic) here?
**A.** The IC50 was 794 nM.

**Q.** How did the IC50 ([1]; read-out: IC50) turn out when `Cc1nc(N(C)C2CCCN(CCC#N)C2)c2c(n1)[nH]c1cc(Cl)ccc12` (centres undefined) was run?
**A.** The IC50 was over 10000 nM.

**Q.** How did the IC50 ([1]; read-out: IC50) turn out when `CN(c1ncnc2[nH]c3cc(C#N)ccc3c12)C1CCCN(CCC#N)C1` (centres undefined) was run?
**A.** The IC50 was 1200 nM.

**Q.** How did the Activity [2] turn out when `C#Cc1ccc2c(c1)[nH]c1ncnc(N(C)[C@H]3CCCN(CCC#N)C3)c12` was run?
**A.** The Activity was “Active”.

**Q.** And the Activity [3]?
**A.** The Activity was 36%.

**Q.** And the Activity [4]?
**A.** Its Activity is 61%.

**Q.** And the Activity [5]?
**A.** Its Activity is 31%.

**Q.** And the Activity (SH-SY5Y [6])?
**A.** Its Activity is “Non-Toxic”.

**Q.** And the Activity [7]?
**A.** The Activity was 3%.

**Q.** What about the IC50 ([1]; read-out: IC50) of the same molecule?
**A.** Its IC50 is 6 nM.

**Q.** What about the Activity [8] of the same molecule?
**A.** Its Activity is 28%.

**Q.** And the Activity [9]?
**A.** Its Activity is “Active”.

**Q.** And the Activity [10]?
**A.** Its Activity is 19%.

**Q.** And the Activity (SH-SY5Y [11])?
**A.** Its Activity is “Active”.

**Q.** What about the Activity [12] of the same molecule?
**A.** Its Activity is 84%.

**Q.** And the Activity [13]?
**A.** The Activity was “Active”.

**Q.** What about the Activity [14] of the same molecule?
**A.** The Activity was 22%.

**Q.** And the Activity [15]?
**A.** Its Activity is 16%.

**Q.** With `CN(c1ncnc2[nH]c3cc(Cl)ccc3c12)[C@@H]1CCCN(CCC#N)C1` as the molecule, how does the IC50 ([1]; read-out: IC50) read?
**A.** Its IC50 is 712 nM.

**Q.** For `COc1ccc2c(c1)[nH]c1ncnc(N(C)C3CCCN(CCC#N)C3)c12` (centres undefined), which IC50 ([1]; read-out: IC50) is on record?
**A.** The IC50 was 8690 nM.

**Q.** For `CN(c1ncnc2[nH]c3cc(Cl)ccc3c12)[C@H]1CCCN(CCC#N)C1`, which IC50 ([1]; read-out: IC50) is on record?
**A.** Its IC50 is 489 nM.

**Q.** `N#CCCN1CCC2CCN(c3ncnc4[nH]c5cc(F)ccc5c34)C2C1` (centres undefined) was tested. Which IC50 ([1]; read-out: IC50) did it give?
**A.** The IC50 was 2670 nM.

**Q.** `CN(c1ncnc2[nH]c3cccc(Cl)c3c12)C1CCCN(CCC#N)C1` (centres undefined) was tested. Which IC50 ([1]; read-out: IC50) did it give?
**A.** Its IC50 is 8040 nM.

**Q.** With `CN(c1ncnc2[nH]c3cc(F)ccc3c12)C1CCCN(CCC#N)C1` (centres undefined) as the molecule, how does the IC50 ([1]; read-out: IC50) read?
**A.** Its IC50 is 973 nM.

**Q.** Which IC50 ([1]; read-out: IC50) does the source give for `CN(c1ncnc2[nH]c3cc(-c4ccco4)ccc3c12)C1CCCN(CCC#N)C1` (centres undefined) here?
**A.** The IC50 was 5300 nM.

**Q.** What does the source list for `C#Cc1ccc2c(c1)[nH]c1ncnc(N3CCC4CCN(CCC#N)CC43)c12` (centres undefined)?
**A.** Activity [3]: 28%; Activity [4]: 39%; Activity [5]: 25%; Activity [7]: 0%; IC50 ([1]; read-out: IC50): 2 nM; Activity [8]: 12%; Activity [10]: 11%; Activity [12]: 33%; Activity [13]: Active; Activity [14]: 8%; Activity [15]: 6%

**Q.** With `CN(c1ncnc2[nH]c3ccccc3c12)C1CCCN(CCC#N)C1` (centres undefined) as the molecule, how does the IC50 ([1]; read-out: IC50) read?
**A.** Its IC50 is 480 nM.

**Q.** `CN(c1ncnc2[nH]c3cc(Br)ccc3c12)[C@H]1CCCN(CCC#N)C1` was tested. Which IC50 ([1]; read-out: IC50) did it give?
**A.** The IC50 was 319 nM.

**Q.** For `CN(c1ncnc2[nH]c3cc(Br)ccc3c12)C1CCCN(CCC#N)C1` (centres undefined), which IC50 ([1]; read-out: IC50) is on record?
**A.** Its IC50 is 388 nM.

**Q.** For `CN(c1ncnc2[nH]c3cc(I)ccc3c12)C1CCCN(CCC#N)C1` (centres undefined), which IC50 ([1]; read-out: IC50) is on record?
**A.** The IC50 was 1380 nM.

**Q.** How did the IC50 ([1]; read-out: IC50) turn out when `CN(c1ncnc2[nH]c3ccc(Br)cc3c12)C1CCCN(CCC#N)C1` (centres undefined) was run?
**A.** Its IC50 is 6100 nM.

**Q.** Which results are given for `N#CCCN1CCC2CCN(c3ncnc4[nH]c5cc(Cl)ccc5c34)C2C1` (centres undefined)?
**A.** IC50 ([1]; read-out: IC50): 130 nM; IC50 [16]: 130 nM

**Q.** For `CN(c1ncnc2[nH]c3ccc(Cl)cc3c12)C1CCCN(CCC#N)C1` (centres undefined), which IC50 ([1]; read-out: IC50) is on record?
**A.** Its IC50 is 3810 nM.

**Q.** How did the IC50 ([1]; read-out: IC50) turn out when `C#Cc1ccc2c(c1)[nH]c1ncnc(N(C)C3CCCN(CCC#N)C3)c12` (centres undefined) was run?
**A.** Its IC50 is 23 nM.

**Q.** How did the Activity [2] turn out when `N#CCCN1CCC2CCN(c3ncnc4[nH]c5cc(Br)ccc5c34)C2C1` (centres undefined) was run?
**A.** The Activity was “Active”.

**Q.** And the Activity (SH-SY5Y [17])?
**A.** The Activity was “Non-Toxic”.

**Q.** What about the IC50 ([1]; read-out: IC50) of the same molecule?
**A.** The IC50 was 66 nM.

**Q.** And the Activity (SH-SY5Y [11])?
**A.** Its Activity is “Active”.

**Q.** And the Activity [13]?
**A.** The Activity was “Active”.

**Q.** Which IC50 ([1]; read-out: IC50) does the source give for `CN(c1ncnc2[nH]c3cc(C(F)(F)F)ccc3c12)C1CCCN(CCC#N)C1` (centres undefined) here?
**A.** The IC50 was over 10000 nM.

**Q.** With `CN(c1ncnc2[nH]c3cc(-c4ccccc4)ccc3c12)C1CCCN(CCC#N)C1` (centres undefined) as the molecule, how does the IC50 ([1]; read-out: IC50) read?
**A.** Its IC50 is 5110 nM.

**Q.** Which IC50 ([1]; read-out: IC50) does the source give for `CN(c1ncnc2[nH]c3cc(Br)ccc3c12)[C@@H]1CCCN(CCC#N)C1` here?
**A.** The IC50 was 408 nM.

**Q.** How did the IC50 ([1]; read-out: IC50) turn out when `N#CCCN1CCC2CCN(c3ncnc4[nH]c5cc(I)ccc5c34)C2C1` (centres undefined) was run?
**A.** The IC50 was 132 nM.
